The text below walks through data of paper PMC10938339 (ACS Omega, 2024).

Like-named read-outs stand apart in the source and are kept apart here.

Data set [1] addresses T1, PPT1 (Homo sapiens, UniProt P50897).
T1 sequence (P50897 28-306): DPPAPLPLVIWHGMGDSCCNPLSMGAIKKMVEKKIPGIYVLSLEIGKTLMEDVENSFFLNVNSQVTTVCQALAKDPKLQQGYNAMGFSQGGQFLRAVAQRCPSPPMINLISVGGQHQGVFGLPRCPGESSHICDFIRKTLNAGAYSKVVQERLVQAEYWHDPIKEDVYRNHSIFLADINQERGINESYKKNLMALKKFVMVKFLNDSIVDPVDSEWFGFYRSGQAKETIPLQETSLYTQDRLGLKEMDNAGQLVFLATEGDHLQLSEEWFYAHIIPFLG
As to the kind of experiment: biochemical. The following applies: for IC50: IC50 (95 % CI).

Data set [2] has as its system PPT1. As to conditions: cited from earlier work.
Data set [3] deals with T2, PPT1 in HepG2 cell extracts (Homo sapiens, UniProt P50897).
T2 sequence (P50897 28-306): T1 sequence (P50897 28-306)
As to the kind of experiment: PPT1 inhibition in HepG2 cell extracts. In kind it is biochemical. As to conditions: cell extracts treated 1 h. The gist of the method:
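HepG2 lysates, prepared as for cells (MPER, protease inhibitor, 0.5% Triton X-100, 14,000 rpm spin), were treated directly with compound for 1 h. PPT1 activity was then read with the MU-6S-Palm-βGlc/β-glucosidase assay, measuring 4-methylumbelliferone fluorescence. Biological duplicates with technical triplicates; percent activity expressed relative to DMSO control.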

In the next data set the target is T3, PPT1 in HepG2 cells (Homo sapiens, UniProt P50897).
T3 sequence (P50897 28-306): T1 sequence (P50897 28-306)
As to the kind of experiment: PPT1 inhibition in HepG2 cells. The following applies: intact cells treated 5 h, activity relative to DMSO control. In kind it is cell-based. In outline: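 HepG2 cells in DMEM + 10% FBS (37 °C, 5% CO2) were seeded overnight, then exposed to compound in medium for 5 h. They were lysed in MPER with protease inhibitor and 0.5% Triton X-100, spun at 14,000 rpm for 15 min, and protein-normalised. Lysates were assayed with MU-6S-Palm-βGlc plus β-glucosidase (4-MU fluorescence, Ex 365/Em 448, 4-MU standard curve). Biological duplicates, technical triplicates; activity relative to DMSO.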

In data set [4] the test system is neuroblastoma SH-SY5Y cell line. Type of data set: cell-based, human. The following applies: 48 h treatment, alamarBlue 18 h; NA = not active. (Alamar Blue is a resazurin reagent that responds to reducing activity.)
The conditions of data set [5]: cited from earlier work.
For data set [6] the following is noted: cited from earlier work. This is another data set of the same source.

Turning to `OC(c1cc(C(F)(F)F)nc2c(C(F)(F)F)cccc12)C1CCCCN1` (centres unmarked) [Mefloquine], the inhibition (commonly the share of the control response that was lost under treatment) at 125 µM against PPT1 [1] (compound 125 μM) is no more than 50%.
With `CCN(CC)CCCC(C)Nc1c2ccc(Cl)cc2nc2ccc(OC)cc12` (centres unmarked) [Quinacrine], the IC50 (in general, the point on the concentration scale where inhibition reaches its midpoint) at PPT1 [1] was roughly 169 µM.
In turn, `CCN(CC)CCNc1ccc(CO)c2sc3ccccc3c(=O)c12` [Hycanthone] returned an IC50 against PPT1 [1] of 111 µM.
Same read-out and setting: for `CCOC(=O)[N-]c1cn(N2CCOCC2)n[o+]1` [Molsidomine] the value was greater than 100 µM; for `CN(C)[C@@H]1C(O)=C(C(N)=O)C(=O)[C@@]2(O)C(O)=C3C(=O)c4c(O)cccc4[C@@](C)(O)[C@H]3C[C@@H]12` [Tetracycline], greater than 100 µM.
TVB-3166: the “PPT1 inhibition (in words)” value on PPT1 [1] (FASN inhibitors tested against PPT1) is recorded as “did not inhibit PPT1”.
For the molecule `CC(C)(C)NC1CCN(c2cc(NCc3ccc(Cl)cc3)nc3ccccc23)CC1` [GNS561], the PPT1 inhibition in the data set on PPT1 [2] (1 μM after 3 h) was 25%; in the data set on PPT1 [2] (1 μM after 72 h), 50%.
For the molecule `CCN(CC)CCCC(C)Nc1ccnc2cc(Cl)ccc12` (centres unmarked) [Chloroquine], the IC50 against PPT1 [1] came out at 47.2 µM.
With `C[C@@H]1O[C@@H](OC[C@H]2O[C@@H](Oc3c(-c4ccc(O)c(O)c4)oc4cc(O)cc(O)c4c3=O)[C@H](O)[C@@H](O)[C@@H]2O)[C@H](O)[C@H](O)[C@H]1O` [Rutin trihydrate], the IC50 against PPT1 [1] was roughly 156 µM.
Regarding `CCCCCCCCCC[C@@H]1C(=O)O[C@H]1CCc1ccc(OC)c(OC)c1` [Palmostatin B], the “PPT1 inhibition in HepG2 cell extracts (in words)” value in data set [3] is “inhibited PPT1 in cell extracts”. The “PPT1 inhibition in HepG2 cells (in words)” value at PPT1 in HepG2 cells is “poor PPT1 inhibition”. At PPT1 [1], the IC50 worked out at 0.0118 µM.
Turning to `CCN(CCO)CCCC(C)Nc1ccnc2cc(Cl)ccc12` (centres unmarked) [Hydroxychloroquine], in data set [4], the “SH-SY5Y IC50” value is “did not reach a 50% decrease in cell viability at the highest concentration tested”. The molecule also displayed an IC50 on PPT1 [1] of 109 µM.
Consider `Cn1nnc2c(C(N)=O)ncn2c1=O` [Temozolomide], for which, on PPT1 [1], the IC50 came to 236 µM.
In the case of `Cc1ncc([N+](=O)[O-])n1CC(O)CCl` (centres unmarked) [Ornidazole], the IC50 against PPT1 [1] is greater than 100 µM.
Take `CO[C@H]1/C=C/O[C@@]2(C)Oc3c(C)c(O)c4c(O)c(c(/C=N/N5CCN(C6CCCC6)CC5)c(O)c4c3C2=O)NC(=O)/C(C)=C\C=C\[C@H](C)[C@H](O)[C@@H](C)[C@@H](O)[C@@H](C)[C@H](OC(C)=O)[C@@H]1C` [Rifapentine]: the IC50 at PPT1 [1] is 63.3 µM.
Molecule `CC(CN1c2ccccc2Sc2ccccc21)N(C)C` (centres unmarked) [Promethazine] gave an IC50 against PPT1 [1] greater than 100 µM.
As to `CCCCCCCCCCC[C@@H](C[C@@H]1OC(=O)[C@H]1CCCCCC)OC(=O)[C@H](CC(C)C)NC=O` [Orlistat], the oral absorption entry in data set [5] is given as “poorly orally absorbed”. The “PPT1 inhibition in HepG2 cell extracts (in words)” value in data set [3] is on record as “inhibited PPT1 in cell extracts”. Further, the “PPT1 inhibition in HepG2 cells (in words)” value on PPT1 in HepG2 cells was “poor PPT1 inhibition”. In addition, the IC50 against PPT1 [1] was determined as 0.179 µM. In addition, the % Inhibition (usually how much of the control response was suppressed) at PPT1 [1] (Spectrum Collection library screen, substrate 20 μM) worked out at 90.7%.
In the case of `Cc1ccc(C(=O)c2cc(O)c(O)c([N+](=O)[O-])c2)cc1` [Tolcapone], the “blood–brain barrier penetration” value in data set [6] was “can penetrate the blood–brain barrier”. At PPT1 [1], this molecule yielded an IC50 of 179 µM.
At PPT1 [1], `COc1cc(C=O)ccc1O` [Vanillin] displayed an IC50 of 647 µM.
As for `Cc1ncc([N+](=O)[O-])n1CCO` [Metronidazole], on PPT1 [1], the IC50 is greater than 100 µM.
On PPT1 [1], `CCN(CC)Cc1cc(Nc2ccnc3cc(Cl)ccc23)ccc1O` [Amodiaquine] yielded an IC50 of 344 µM.
